Results reported in article PMC3929184 (Journal of controlled release : official journal of the …, 2013).

Experiments:
furin protease = furin protease (Homo sapiens, UniProt P09958); assay: In vitro cleavage by furin protease; type: in vitro ADME; details: Figure S1
[1] = Glucose tolerance test after nasal administration in mice; type: in vivo, WT C57BL/6 mice; details: systemic uptake monitored functionally by glucose-tolerance test
Procedure, shortened: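 Male C57BL/6 mice (6-9 weeks; Nnt deletion), acclimatized 2 weeks, fasted 18 h, lightly isoflurane-anesthetized. 20 μL of test peptide or its glycolipid conjugate (various concentrations) or saline was dripped slowly into the nasal cavity. After 1 h, glucose 2 g/kg was injected (n = 2 each). Blood glucose was read by glucometer from ~5 μL tail-nick blood at set times, and AUC was calculated.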

Sequence of furin protease (P09958 108-794): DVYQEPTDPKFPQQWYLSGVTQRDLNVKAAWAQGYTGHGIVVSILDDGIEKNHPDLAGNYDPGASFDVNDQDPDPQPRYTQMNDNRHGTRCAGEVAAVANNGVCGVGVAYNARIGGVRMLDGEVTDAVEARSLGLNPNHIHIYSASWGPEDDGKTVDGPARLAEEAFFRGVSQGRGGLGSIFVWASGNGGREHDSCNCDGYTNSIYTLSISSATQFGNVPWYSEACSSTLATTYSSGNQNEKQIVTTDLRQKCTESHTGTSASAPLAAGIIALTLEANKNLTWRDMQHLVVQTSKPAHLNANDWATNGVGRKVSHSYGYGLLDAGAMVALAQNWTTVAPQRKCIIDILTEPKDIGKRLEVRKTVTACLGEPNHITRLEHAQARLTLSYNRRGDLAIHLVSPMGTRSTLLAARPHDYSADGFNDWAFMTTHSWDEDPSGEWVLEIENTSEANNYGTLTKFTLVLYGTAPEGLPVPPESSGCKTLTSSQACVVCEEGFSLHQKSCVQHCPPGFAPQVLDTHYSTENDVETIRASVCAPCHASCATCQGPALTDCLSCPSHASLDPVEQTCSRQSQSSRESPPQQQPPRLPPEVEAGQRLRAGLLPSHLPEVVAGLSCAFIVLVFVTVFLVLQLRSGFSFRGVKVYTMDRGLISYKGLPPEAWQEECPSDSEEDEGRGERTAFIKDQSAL

Glucagon-like peptide-1 [GLP-1*]
Cleavage by the furin protease (furin protease): resistant to cleavage | Mucosal absorption after nasal application [1]: evidence for absorption
